Assay results taken from ChEMBL document CHEMBL4145696 (J Med Chem, 2018).
Activity calls are given as the source filed them. The rule behind the calls is not given here.

Columns and labels:
A-375 [1] = assay: Cytotoxicity in human A375 cells assessed as reduction in cell viability incubated for 72 hrs by MTS assay; assay type: functional, cell-based; details: A-375, 72 h
RPMI-7951 = assay: Cytotoxicity in human RPMI7951 cells assessed as reduction in cell viability incubated for 72 hrs by MTS assay; assay type: functional, cell-based; details: RPMI-7951, 72 h
M14 = assay: Cytotoxicity in human M14 cells assessed as reduction in cell viability incubated for 72 hrs by MTS assay; assay type: functional, cell-based; details: M14, 72 h
[2] = Intrinsic clearance in rat liver microsomes in presence of NADPH regeneration system
[3] = Intrinsic clearance in mouse liver microsomes in presence of NADPH regeneration system
[4] = Intrinsic clearance in human liver microsomes in presence of NADPH regeneration system
[5] = Half life in human liver microsomes in presence of NADPH regeneration system
[6] = Half life in mouse liver microsomes in presence of NADPH regeneration system
[7] = Half life in rat liver microsomes in presence of NADPH regeneration system
Homo sapiens = species: Homo sapiens; assay: Cytotoxicity in human DU145-TxR cells assessed as reduction in cell viability up to 1 uM incubated for 72 hrs by MTS assay; assay type: functional, cell-based
Method in brief: (§1)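 Prostate lines (parental PC-3 and DU-145, with paclitaxel- or docetaxel-resistant TxR sublines) grown in RPMI 1640 with 10% FBS and antibiotic/antimycotic at 37 °C, 5% CO2. Seeded at 1,800–3,500 cells/well overnight, then dosed at 10 concentrations, 0.03 nM–1 μM, plus DMSO vehicle, for 72 h, quadruplicate. MTS read at 490 nm; IC50 by nonlinear regression.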

A-375 [8] = assay: Antitumor activity against human A375 cells xenografted in mouse assessed as reduction in tumor volume at 15 mg/kg, ip dosed every other day for 2 weeks; assay type: functional, organism-based
Method in brief: (§2)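 Nude mice (6–8 weeks) implanted s.c. in dorsal flank with 2.5×10^6 log-phase A375 cells in serum-free, phenol red-free medium mixed with Matrigel. At ~100 mm³ tumours, randomized (n = 8); i.p. 100 μL every other day for 2 weeks in PEG300:PBS 1:1, vehicle control.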

DU-145 = assay: Cytotoxicity in human DU145 cells assessed as reduction in cell viability incubated for 72 hrs by MTS assay; assay type: functional, cell-based; details: DU-145, 72 h; method in brief: as §1
A-375 [9] = assay: Antitumor activity against human A375 cells xenografted in mouse assessed as inhibition of tumor growth at 15 mg/kg, ip dosed every other day for 2 weeks relative to untreated control; assay type: functional; details: A-375, ip, 336 h, read-out: TGI; method in brief: as §2
A-375 [10] = assay: Antitumor activity against human A375 cells xenografted in mouse assessed as reduction in tumor weight at 15 mg/kg, ip dosed every other day for 2 weeks; assay type: functional; design: scale not given: the % may be the effect or the level left; method in brief: as §2
Bos taurus = species: Bos taurus; assay: Inhibition of bovine brain tubulin polymerization at 10 uM measured every 1 min for 20 mins by spectrophotometry
[11] = Cytotoxicity in human PC3-TxR cells assessed as reduction in cell viability incubated for 72 hrs by MTS assay; assay type: functional, cell-based
Mus musculus [12] = assay: Toxicity in human A375 cells xenografted mouse assessed as effect on body weight at 30 mg/kg, ip dosed every other day for 2 weeks relative to untreated control; assay type: organism-based; details: in vivo, 336 h
Mus musculus [13] = assay: Toxicity in human A375 cells xenografted mouse assessed as effect on body weight at 15 mg/kg, ip dosed every other day for 2 weeks relative to untreated control; assay type: organism-based; details: in vivo, 336 h
A-375 [14] = assay: Antitumor activity against human A375 cells xenografted in mouse assessed as inhibition of tumor growth at 30 mg/kg, ip dosed every other day for 2 weeks relative to untreated control; assay type: functional; details: A-375, ip, 336 h, read-out: TGI; method in brief: as §2
[15] = Resistance index, ratio of IC50 for cytotoxicity in human DU145-TxR cells to IC50 for cytotoxicity in human DU145 cells; assay type: functional
Method in brief: (§3)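 Prostate lines cultured in RPMI 1640 with 10% FBS at 37 °C and 5% CO2: parental PC-3 with paclitaxel-resistant PC-3/TxR, and parental DU-145 with docetaxel-resistant DU-145/TxR. Cells seeded at 1,800–3,500/well and left overnight, then exposed 72 h to 10 concentrations (0.03 nM–1 μM) or DMSO vehicle, in quadruplicate. MTS read at 490 nm; IC50s by nonlinear regression; index = resistant IC50/parental IC50.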

[16] = Cytotoxicity in human DU145-TxR cells assessed as reduction in cell viability incubated for 72 hrs by MTS assay; assay type: functional, cell-based; method in brief: as §1
A-375 [17] = assay: Antitumor activity against human A375 cells xenografted in mouse assessed as reduction in tumor weight at 30 mg/kg, ip dosed every other day for 2 weeks; assay type: functional, organism-based; method in brief: as §2
A-375 [18] = assay: Antitumor activity against human A375 cells xenografted in mouse assessed as reduction in tumor volume at 30 mg/kg, ip dosed every other day for 2 weeks; assay type: functional, organism-based; method in brief: as §2
[19] = Resistance index, ratio of IC50 for cytotoxicity in human PC3-TxR cells to IC50 for cytotoxicity in human PC3 cells; assay type: functional; method in brief: as §3
PC-3 = assay: Cytotoxicity in human PC3 cells assessed as reduction in cell viability incubated for 72 hrs by MTS assay; assay type: functional, cell-based; details: PC-3, 72 h

CLint scaled ([2]; liver microsomes)	CLint scaled ([3]; liver microsomes)	CLint scaled ([4]; liver microsomes)	t1/2 [5]	t1/2 [6]	t1/2 [7]	Compound	IC50 (A-375 [1])	IC50 (RPMI-7951)	IC50 (M14)	further results
–	–	–	–	–	–	COc1cc(C(=O)c2c[nH]c(-c3cccc4[nH]ccc34)n2)cc2c1OC=CO2	17.1 nM	34.8 nM	13.8 nM	–
54.9 mL/min/kg	154 mL/min/kg	5.95 mL/min/kg	3.5 h	0.37 h	0.85 h	O=C(c1ccc2c(c1)OCCO2)c1c[nH]c(-c2c[nH]c3ccccc23)n1	159 nM	214 nM	119 nM	–
–	–	–	–	–	–	CC(=O)O[C@H]1C(=O)[C@@]2(C)[C@H]([C@H](OC(=O)c3ccccc3)[C@]3(O)C[C@H](OC(=O)[C@H](O)[C@@H](NC(=O)c4ccccc4)c4ccccc4)C(C)=C1C3(C)C)[C@]1(OC(C)=O)CO[C@@H]1C[C@@H]2O [PACLITAXEL]	–	–	–	Activity (Homo sapiens): inactive; Activity (A-375 [8]): Active; IC50 (DU-145): 1.5 nM; inhibition in vivo at 15 mg/kg (A-375 [9]): 70.7%; Activity (A-375 [10]): 62.3%
–	–	–	1.28 h	0.82 h	0.18 h	COc1cc(C(=O)c2c[nH]c(-c3c[nH]c4ccccc34)n2)cc2c1OCO2	3.5 nM	–	5.6 nM	CLint scaled ([2]; microsomes): 253 mL/min/kg; CLint scaled ([3]; microsomes): 69.6 mL/min/kg; CLint scaled ([4]; microsomes): 16.3 mL/min/kg
51.9 mL/min/kg	28.2 mL/min/kg	9.76 mL/min/kg	2.13 h	2.03 h	0.9 h	COc1cc(C(=O)c2c[nH]c(-c3c[nH]c4ccccc34)n2)cc2c1OCCO2	21 nM	29.2 nM	11.3 nM	–
–	–	–	–	–	–	COc1cc(C(=O)c2c[nH]c(-c3c[nH]c4ccccc34)n2)cc2c1OCCCO2	32.2 nM	47.7 nM	38.2 nM	–
18.3 mL/min/kg	25.1 mL/min/kg	5.5 mL/min/kg	3.77 h	2.28 h	2.55 h	O=C(c1ccc2c(c1)OCO2)c1c[nH]c(-c2c[nH]c3ccccc23)n1	191 nM	236 nM	155 nM	–
–	–	–	–	–	–	COc1cc(C(=O)c2c[nH]c(-c3c[nH]c4cccc(C)c34)n2)cc2c1OC=CO2	–	8.8 nM	6.1 nM	–

Compound	CLint scaled ([2]; liver microsomes)	CLint scaled ([3]; liver microsomes)	CLint scaled ([4]; liver microsomes)	t1/2 [5]	t1/2 [6]	t1/2 [7]	IC50 (A-375 [1])	IC50 (RPMI-7951)	IC50 (M14)	further results
COc1cc(C(=O)c2c[nH]c(-c3c[nH]c4ccccc34)n2)cc2c1OC=CO2	13.1 mL/min/kg	40.3 mL/min/kg	7.7 mL/min/kg	2.69 h	1.42 h	3.57 h	1.1 nM	3.3 nM	1.2 nM	inhibition (Bos taurus): Active; IC50 [11]: 7.6 nM; Activity (Mus musculus [12]): Non-Toxic; Activity (Mus musculus [13]): Non-Toxic; inhibition in vivo at 30 mg/kg (A-375 [14]): 73.9%; Ratio IC50 [15]: 1.9; IC50 [16]: 81.5 nM; Activity (A-375 [8]): Active; IC50 (DU-145): 42.2 nM; Activity (A-375 [17]): Active; inhibition in vivo at 15 mg/kg (A-375 [9]): 54.8%; Activity (A-375 [18]): Active; Ratio IC50 [19]: 0.5; IC50 (PC-3): 15.2 nM
